System: Fibroblast
Assay: Multiplex assay against human fibroblast
Format: toxicity, cell-based
In short: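 At seeding, live cells were stained with Hoechst33342, BioTracker Green Microtubule Cytoskeleton Dye, MitoTracker Red and Annexin V Alexa Fluor 680. After compound addition they were imaged on a CQ1 microscope at 37°C and 5% CO2, and CellPathfinder machine-learning gating sorted them into Hoechst high-intensity objects or normal cells, with normal cells further split into healthy, pyknosed or fragmented nuclei and pyknosed cells into mitotic or apoptotic. Tubulin, mitochondrial-mass and membrane-permeability phenotypes are given as per cents of cells with healthy nuclei.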

[1] = 12 h, 1 µM, compound concentration 1 uM, replicate 1
[2] = 12 h, 1 µM, compound concentration 1 uM, replicate 2
[3] = 12 h, 10 µM, compound concentration 10 uM, replicate 1
[4] = 12 h, 10 µM, compound concentration 10 uM, replicate 2
[5] = 24 h, 1 µM, compound concentration 1 uM, replicate 1
[6] = 24 h, 1 µM, compound concentration 1 uM, replicate 2
[7] = 24 h, 10 µM, compound concentration 10 uM, replicate 1
[8] = 24 h, 10 µM, compound concentration 10 uM, replicate 2
[9] = 48 h, 1 µM, compound concentration 1 uM, replicate 1
[10] = 48 h, 1 µM, compound concentration 1 uM, replicate 2
[11] = 48 h, 10 µM, compound concentration 10 uM, replicate 1
[12] = 48 h, 10 µM, compound concentration 10 uM, replicate 2

Cc1cc(NC(=O)NCCN2CCC(O)(Cc3ccccc3)CC2)c2ccccc2n1 [PALOSURAN]
Population Apoptotic (%) [1]: 37% | Population Fragmented Nuclei (%) [1]: 10% | Population Healthy Nuclei (%) [1]: 77% | Population Hoechst High Intensity Objects (%) [1]: 2% | Population Membrane Permeable-Phenotype (%) [1]: 3% | Population Mitochondria Different-Phenotype (%) [1]: 1% | Population Mitotic Cells (%) [1]: 62% | Population Normal (%) [1]: 97% | Population Pyknosed Nuclei (%) [1]: 12% | Population Tubulin-Different-Phenotype (%) [1]: 19% | Total Cell Count [1]: 133 | Population Apoptotic (%) [2]: 40% | Population Fragmented Nuclei (%) [2]: 26% | Population Healthy Nuclei (%) [2]: 44% | Population Hoechst High Intensity Objects (%) [2]: 9% | Population Membrane Permeable-Phenotype (%) [2]: 1% | Population Mitochondria Different-Phenotype (%) [2]: 13% | Population Mitotic Cells (%) [2]: 59% | Population Normal (%) [2]: 90% | Population Pyknosed Nuclei (%) [2]: 28% | Population Tubulin-Different-Phenotype (%) [2]: 46% | Total Cell Count [2]: 143 | Population Apoptotic (%) [3]: 40% | Population Fragmented Nuclei (%) [3]: 14% | Population Healthy Nuclei (%) [3]: 69% | Population Hoechst High Intensity Objects (%) [3]: 1% | Population Membrane Permeable-Phenotype (%) [3]: 0% | Population Mitochondria Different-Phenotype (%) [3]: 13% | Population Mitotic Cells (%) [3]: 59% | Population Normal (%) [3]: 98% | Population Pyknosed Nuclei (%) [3]: 15% | Population Tubulin-Different-Phenotype (%) [3]: 37% | Total Cell Count [3]: 178 | Population Apoptotic (%) [4]: 41% | Population Fragmented Nuclei (%) [4]: 28% | Population Healthy Nuclei (%) [4]: 49% | Population Hoechst High Intensity Objects (%) [4]: 6% | Population Membrane Permeable-Phenotype (%) [4]: 3% | Population Mitochondria Different-Phenotype (%) [4]: 3% | Population Mitotic Cells (%) [4]: 58% | Population Normal (%) [4]: 93% | Population Pyknosed Nuclei (%) [4]: 22% | Population Tubulin-Different-Phenotype (%) [4]: 51% | Total Cell Count [4]: 113 | Population Apoptotic (%) [5]: 53% | Population Fragmented Nuclei (%) [5]: 15% | Population Healthy Nuclei (%) [5]: 73% | Population Hoechst High Intensity Objects (%) [5]: 2% | Population Membrane Permeable-Phenotype (%) [5]: 1% | Population Mitochondria Different-Phenotype (%) [5]: 0% | Population Mitotic Cells (%) [5]: 46% | Population Normal (%) [5]: 97% | Population Pyknosed Nuclei (%) [5]: 10% | Population Tubulin-Different-Phenotype (%) [5]: 17% | Total Cell Count [5]: 129 | Population Apoptotic (%) [6]: 40% | Population Fragmented Nuclei (%) [6]: 27% | Population Healthy Nuclei (%) [6]: 50% | Population Hoechst High Intensity Objects (%) [6]: 6% | Population Membrane Permeable-Phenotype (%) [6]: 14% | Population Mitochondria Different-Phenotype (%) [6]: 21% | Population Mitotic Cells (%) [6]: 60% | Population Normal (%) [6]: 93% | Population Pyknosed Nuclei (%) [6]: 22% | Population Tubulin-Different-Phenotype (%) [6]: 62% | Total Cell Count [6]: 119 | Population Apoptotic (%) [7]: 42% | Population Fragmented Nuclei (%) [7]: 14% | Population Healthy Nuclei (%) [7]: 77% | Population Hoechst High Intensity Objects (%) [7]: 1% | Population Membrane Permeable-Phenotype (%) [7]: 0% | Population Mitochondria Different-Phenotype (%) [7]: 8% | Population Mitotic Cells (%) [7]: 57% | Population Normal (%) [7]: 98% | Population Pyknosed Nuclei (%) [7]: 8% | Population Tubulin-Different-Phenotype (%) [7]: 37% | Total Cell Count [7]: 178 | Population Apoptotic (%) [8]: 60% | Population Fragmented Nuclei (%) [8]: 30% | Population Healthy Nuclei (%) [8]: 47% | Population Hoechst High Intensity Objects (%) [8]: 3% | Population Membrane Permeable-Phenotype (%) [8]: 3% | Population Mitochondria Different-Phenotype (%) [8]: 1% | Population Mitotic Cells (%) [8]: 40% | Population Normal (%) [8]: 96% | Population Pyknosed Nuclei (%) [8]: 22% | Population Tubulin-Different-Phenotype (%) [8]: 48% | Total Cell Count [8]: 117 | Population Apoptotic (%) [9]: 50% | Population Fragmented Nuclei (%) [9]: 16% | Population Healthy Nuclei (%) [9]: 72% | Population Hoechst High Intensity Objects (%) [9]: 3% | Population Membrane Permeable-Phenotype (%) [9]: 0% | Population Mitochondria Different-Phenotype (%) [9]: 2% | Population Mitotic Cells (%) [9]: 50% | Population Normal (%) [9]: 96% | Population Pyknosed Nuclei (%) [9]: 11% | Population Tubulin-Different-Phenotype (%) [9]: 15% | Total Cell Count [9]: 126 | Population Apoptotic (%) [10]: 61% | Population Fragmented Nuclei (%) [10]: 42% | Population Healthy Nuclei (%) [10]: 44% | Population Hoechst High Intensity Objects (%) [10]: 7% | Population Membrane Permeable-Phenotype (%) [10]: 14% | Population Mitochondria Different-Phenotype (%) [10]: 14% | Population Mitotic Cells (%) [10]: 38% | Population Normal (%) [10]: 92% | Population Pyknosed Nuclei (%) [10]: 13% | Population Tubulin-Different-Phenotype (%) [10]: 61% | Total Cell Count [10]: 149 | Population Apoptotic (%) [11]: 55% | Population Fragmented Nuclei (%) [11]: 19% | Population Healthy Nuclei (%) [11]: 69% | Population Hoechst High Intensity Objects (%) [11]: 5% | Population Membrane Permeable-Phenotype (%) [11]: 0% | Population Mitochondria Different-Phenotype (%) [11]: 10% | Population Mitotic Cells (%) [11]: 44% | Population Normal (%) [11]: 94% | Population Pyknosed Nuclei (%) [11]: 10% | Population Tubulin-Different-Phenotype (%) [11]: 36% | Total Cell Count [11]: 186 | Population Apoptotic (%) [12]: 61% | Population Fragmented Nuclei (%) [12]: 38% | Population Healthy Nuclei (%) [12]: 44% | Population Hoechst High Intensity Objects (%) [12]: 2% | Population Membrane Permeable-Phenotype (%) [12]: 2% | Population Mitochondria Different-Phenotype (%) [12]: 6% | Population Mitotic Cells (%) [12]: 38% | Population Normal (%) [12]: 97% | Population Pyknosed Nuclei (%) [12]: 16% | Population Tubulin-Different-Phenotype (%) [12]: 61% | Total Cell Count [12]: 112
